For data set [1], the target named is Xaa-Pro dipeptidase (Alteromonas sp.) (UniProt Q44238). Put plainly: Kinetic constant Kcat from initial velocity assay against Organophosphorus acid anhydrolase from Alteromonas sp. JD6.5. In short, it runs like this:
(§1)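 Recombinant OPAA expressed in E. coli XL1 (plasmid pTCJS4), then ammonium sulfate and Q-Sepharose purification. Continuous plate assay at 25 °C with 1 μg enzyme in 50 mM bis-Tris propane pH 8.5, 100 mM NaCl, 0.1 mM MnCl2. Phenyl-containing and diisopropyl substrates had 5% methanol, diphenyl substrate 20%. p-Nitrophenol release was read at 400 nm (ε 17,000 M⁻¹ cm⁻¹). Rates were fitted to v = kcat·E·A/(Km + A).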

The target is the same in data set [2]. Kind of data set: Ratio of kinetic constant Kcat to Km from initial velocity assay against OPAA from Alteromonas sp. JD6.5. The procedure, abridged: as §1
For data set [3] the target is unchanged. Put plainly: Ratio of kinetic constant K1 to K2 from progress curves against OPAA from Alteromonas sp. JD6.5. The procedure, abridged:
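Time-course assays at 25 °C in a cuvette spectrophotometer, started by adding enzyme to 3.0 mL of 50 mM bis-Tris propane pH 8.5, 100 mM NaCl, 0.1 mM MnCl2, without methanol. Complete hydrolysis was followed at 400 nm. Traces were fitted to single or double exponential equations to give rate constants for the two enantiomers, and their ratio was taken.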

Data set [4] has the same target. Put plainly: Ratio of kinetic constant Kcat to Km Sp and Kcat to Km Rp from initial velocity assay against OPAA from Alteromonas sp. JD6.5. The procedure, abridged: as §1
The test system of data set [5] is CC(C)O[P@@](=O)(Oc1ccccc1)Oc1ccc([N+](=O)[O-])cc1. Put plainly: (§2) Kinetic constant Km from initial velocity assay against Organophosphorus acid anhydrolase from Alteromonas sp. JD6.5. The procedure, abridged:
as §1

Data set [6] relates to CC(C)O[P@](=O)(Oc1ccccc1)Oc1ccc([N+](=O)[O-])cc1. Described as §2. The procedure, abridged:
as §1

Data set [7] has as its system CCOP(=O)(OCC)Oc1ccc([N+](=O)[O-])cc1. The description is as §2. The procedure, abridged:
as §1

The subject of data set [8] is CCO[P@@](=O)(OC)Oc1ccc([N+](=O)[O-])cc1. The data set is described as §2. In short, it runs like this:
as §1

Data set [9] deals with CCO[P@@](=O)(Oc1ccccc1)Oc1ccc([N+](=O)[O-])cc1. The description is as §2. In short, it runs like this: as §1
The test system of data set [10] is CCO[P@](=O)(OC)Oc1ccc([N+](=O)[O-])cc1. Described as §2. In short, it runs like this:
as §1

The subject of data set [11] is CCO[P@](=O)(Oc1ccccc1)Oc1ccc([N+](=O)[O-])cc1. The data set is described as §2. In short, it runs like this: as §1
In data set [12] the test system is COP(=O)(OC)Oc1ccc([N+](=O)[O-])cc1. The description is as §2. In short, it runs like this:
as §1

For data set [13], the system named is CO[P@@](=O)(Oc1ccc([N+](=O)[O-])cc1)OC(C)C. The data set is described as §2. In short, it runs like this:
as §1

The subject of data set [14] is CO[P@@](=O)(Oc1ccccc1)Oc1ccc([N+](=O)[O-])cc1. Described as §2. In short, it runs like this:
as §1

For data set [15], the system named is CO[P@](=O)(Oc1ccc([N+](=O)[O-])cc1)OC(C)C. The description is as §2. The procedure, abridged:
as §1

Data set [16] has as its system CO[P@](=O)(Oc1ccccc1)Oc1ccc([N+](=O)[O-])cc1. The data set is described as §2. In short, it runs like this: as §1
The test system of data set [17] is O=[N+]([O-])c1ccc(OP(=O)(Oc2ccccc2)Oc2ccccc2)cc1. The data set is described as §2. The procedure, abridged:
as §1

For data set [18], the target named is Xaa-Pro dipeptidase (Alteromonas sp.) (UniProt Q44238). Put plainly: Kinetic constant Kcat from initial velocity assay (at 7.6 mM substrate) against Organophosphorus acid anhydrolase from Alteromonas sp. JD6.5. The procedure, abridged:
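Initial-rate assay at a single substrate concentration of 7.6 mM. Used 1 μg purified recombinant OPAA (E. coli XL1/pTCJS4) at 25 °C in 50 mM bis-Tris propane pH 8.5, 100 mM NaCl, 0.1 mM MnCl2, with methanol cosolvent as needed. Hydrolysis was followed at 400 nm as p-nitrophenol (ε 17,000 M⁻¹ cm⁻¹).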

For data set [19] the target is unchanged. Put plainly: Ratio of kinetic constant Kcat to Km by linear fit to data against OPAA from Alteromonas sp. JD6.5. The procedure, abridged: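 kcat/Km was taken from a linear fit to initial-rate data. Continuous 400 nm p-nitrophenol assay at 25 °C with 1 μg recombinant OPAA (E. coli XL1/pTCJS4). Buffer was 50 mM bis-Tris propane pH 8.5, 100 mM NaCl, 0.1 mM MnCl2, plus 5–20% methanol depending on substrate.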

Chain of Xaa-Pro dipeptidase (Alteromonas sp.) (UniProt Q44238) (Q44238 whole entry, looked up): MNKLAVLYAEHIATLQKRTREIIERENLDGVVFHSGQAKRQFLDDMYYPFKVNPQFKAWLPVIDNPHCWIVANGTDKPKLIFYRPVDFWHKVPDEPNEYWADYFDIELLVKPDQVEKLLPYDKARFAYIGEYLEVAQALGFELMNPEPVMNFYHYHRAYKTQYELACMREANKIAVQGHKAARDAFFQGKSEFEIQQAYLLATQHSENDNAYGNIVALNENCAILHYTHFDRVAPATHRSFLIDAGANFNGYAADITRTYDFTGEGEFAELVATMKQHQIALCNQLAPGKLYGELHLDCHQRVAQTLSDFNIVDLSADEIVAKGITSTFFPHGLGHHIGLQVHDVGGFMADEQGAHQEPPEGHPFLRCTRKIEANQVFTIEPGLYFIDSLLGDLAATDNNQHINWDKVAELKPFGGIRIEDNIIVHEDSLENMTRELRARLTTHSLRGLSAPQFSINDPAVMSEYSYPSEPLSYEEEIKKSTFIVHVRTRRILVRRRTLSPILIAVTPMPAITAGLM

`CO[P@](=O)(Oc1ccc([N+](=O)[O-])cc1)OC(C)C` yielded a k cat in data set [1] of 54 s⁻¹. In data set [2], the k cat/Km was 4510 M⁻¹ s⁻¹.

The molecule `O=[N+]([O-])c1ccc(OP(=O)(Oc2ccccc2)Oc2ccccc2)cc1` registered a k cat in [1] of 0.1 s⁻¹. Moreover, in data set [2], the k cat/Km amounted to 530 M⁻¹ s⁻¹.

Take `CCO[P@@](=O)(OC)Oc1ccc([N+](=O)[O-])cc1`: in data set [1], the k cat stood at 0.8 s⁻¹. The values for the Ratio in data set [3] and in [4] were 112 and 36, respectively. Besides, the k cat/Km in data set [2] turned out to be 90 M⁻¹ s⁻¹.

`CC(C)O[P@](=O)(Oc1ccccc1)Oc1ccc([N+](=O)[O-])cc1`: the k cat in [1] stood at 0.1 s⁻¹. The Ratio in data set [3] is 3.5; in data set [4], under 3. For the same molecule, the k cat/Km in data set [2] stood at 240 M⁻¹ s⁻¹.

Regarding `CCO[P@](=O)(Oc1ccccc1)Oc1ccc([N+](=O)[O-])cc1`, in data set [1], the k cat was determined as 0.2 s⁻¹. Besides, the figures for the Ratio in data set [3] and in data set [4] were 2.8 and under 3, respectively. Besides, the k cat/Km in data set [2] worked out at 300 M⁻¹ s⁻¹.

`COP(=O)(OC)Oc1ccc([N+](=O)[O-])cc1` registered a k cat in data set [1] of 1.4 s⁻¹. Besides, the k cat/Km in data set [2] worked out at 140 M⁻¹ s⁻¹.

In the case of `CO[P@@](=O)(Oc1ccc([N+](=O)[O-])cc1)OC(C)C`, the k cat in data set [1] was 3.6 s⁻¹. In addition, the figures for the Ratio in data set [3] and in data set [4] were 100 and 23, respectively. In data set [2], the k cat/Km was determined as 190 M⁻¹ s⁻¹.

In the case of “Xaa-Pro dipeptidase (Alteromonas sp.) (from UniProt Q44238)”, the Km – broadly, the substrate concentration at which the rate is half of its maximum – in data set [5] was 1.3 mM; in [6], 0.3 mM; in data set [7], over 7.6 mM; in data set [8] it was 8.3 mM; in [9], 2 mM; in [10], 14 mM. In addition, the Km in data set [11] worked out at 0.6 mM; in [12], 9.5 mM; in data set [13] it was 19 mM; in data set [14] it was 4 mM; in [15], 12 mM; in data set [16] it was 0.8 mM. The Michaelis constant (Km) in [17] stood at 0.2 mM.

In turn, `CC(C)O[P@@](=O)(Oc1ccccc1)Oc1ccc([N+](=O)[O-])cc1` returned a k cat in data set [1] of 0.2 s⁻¹. Besides, in data set [2], the k cat/Km is 150 M⁻¹ s⁻¹.

In data set [1], `CO[P@@](=O)(Oc1ccccc1)Oc1ccc([N+](=O)[O-])cc1` registered a k cat of 40 s⁻¹. The k cat/Km in data set [2] stood at 9990 M⁻¹ s⁻¹.

In turn, `CCO[P@](=O)(OC)Oc1ccc([N+](=O)[O-])cc1` registered a k cat in data set [1] of 47 s⁻¹. Also, the k cat/Km in data set [2] was determined as 3250 M⁻¹ s⁻¹.

For the molecule `CO[P@](=O)(Oc1ccccc1)Oc1ccc([N+](=O)[O-])cc1`, in [1], the k cat was 1.8 s⁻¹. Moreover, the Ratio in data set [3] is 14.5; in data set [4] it was 4. Besides, the k cat/Km in data set [2] was found to be 2340 M⁻¹ s⁻¹.

`CCO[P@@](=O)(Oc1ccccc1)Oc1ccc([N+](=O)[O-])cc1` had a k cat in data set [1] of 0.7 s⁻¹. In data set [2], the k cat/Km was 360 M⁻¹ s⁻¹.

Regarding `CCOP(=O)(OCC)Oc1ccc([N+](=O)[O-])cc1`, the k cat in data set [18] amounted to 1.8 s⁻¹. In [19], the k cat/Km came out at 280 M⁻¹ s⁻¹.
